From ChEMBL document CHEMBL2086296, “Synthesis of novel quinoline-2-one based chalcones of potential anti-tumor activity” (Eur J Med Chem, 2012)

What was measured:
[1] = tested on: MDA-MB-231; experiment: (§1) Cytotoxicity against human MDA-MB-231 cells after 24 hrs by SRB assay; format: functional; settings: MDA-MB-231, 24 h
How it was run: (§2)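 NCI 60-line screen. Cells in RPMI 1640 with 5% FBS and 2 mM L-glutamine, seeded at 5,000–40,000 cells/well by doubling time, then incubated 24 h at 37 °C, 5% CO2 before dosing. Time-zero plates fixed with TCA at drug addition. DMSO stocks diluted in medium with gentamicin to five concentrations, […]. Protein read by SRB staining. GI50, TGI and LC50 derived relative to control and time-zero.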

[2] = tested on: SK-MEL-5; experiment: (§3) Cytotoxicity against human SK-MEL-5 cells after 24 hrs by SRB assay; format: functional; settings: SK-MEL-5, 24 h; how it was run: as §2
[3] = tested on: OVCAR-4; experiment: (§4) Cytotoxicity against human OVCAR4 cells after 24 hrs by SRB assay; format: functional; settings: OVCAR-4, 24 h; how it was run: as §2
[4] = tested on: IGROV-1; experiment: (§5) Cytotoxicity against human IGROV1 cells after 24 hrs by SRB assay; format: functional; settings: IGROV-1, 24 h; how it was run: as §2
[5] = tested on: ACHN; experiment: Cytotoxicity against human ACHN cells after 24 hrs by SRB assay; format: functional; how it was run: as §2
[6] = tested on: COLO 205; experiment: (§6) Cytotoxicity against human COLO205 cells after 24 hrs by SRB assay; format: cell-based; settings: colo 205, 24 h
How it was run: (§7)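 NCI 60-cell screen. Cells grown in RPMI 1640 with 5% FBS and 2 mM L-glutamine, seeded at 5,000–40,000 cells/well, preincubated 24 h at 37 °C in 5% CO2. Drug stock in DMSO, diluted in medium with gentamicin; five final concentrations, 100, 10, 1.0, 0.1 and […]. Time-zero plates were TCA-fixed. Protein read by SRB staining; GI50, TGI and LC50 taken relative to time-zero.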

[7] = tested on: HCC 2998; experiment: Cytotoxicity against human HCC2998 cells after 24 hrs by SRB assay; format: functional; settings: HCC 2998, 24 h; how it was run: as §2
[8] = tested on: UO-31; experiment: (§8) Cytotoxicity against human UO31 cells after 24 hrs by SRB assay; format: functional; settings: UO-31, 24 h
How it was run: (§9)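 NCI 60-cell screen. Cells are grown in RPMI 1640 with 5% FBS and 2 mM L-glutamine and seeded at 5,000–40,000 cells/well according to doubling time. They are preincubated 24 h at 37 °C in 5% CO2, and Tz plates are TCA-fixed at drug addition. Drug stock is in DMSO, diluted in medium with gentamicin, and tested at five concentrations (100, 10, 1.0, 0.1, […]). Protein is read by SRB staining. GI50, TGI and LC50 are derived relative to time-zero and control wells.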

[9] = tested on: SNB-19; experiment: Cytotoxicity against human SNB19 cells after 24 hrs by SRB assay; format: cell-based; settings: snb-19, 24 h
How it was run: (§10)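 NCI 60-cell-line screen: cells grown in RPMI 1640 with 5% FBS and 2 mM L-glutamine, seeded at 5,000–40,000 cells/well by doubling time, and preincubated 24 h at 37 °C in 5% CO2. Time-zero plates were TCA-fixed. DMSO stocks were diluted in medium with gentamicin to five concentrations (100, 10, 1.0, 0.1, […]). Protein was read by SRB, and GI50, TGI and LC50 were derived against time-zero.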

[10] = tested on: IGROV-1; experiment: as §5; format: cell-based; settings: igrov-1, 24 h; how it was run: as §7
[11] = tested on: SW-620; experiment: (§11) Cytotoxicity against human SW620 cells after 24 hrs by SRB assay; format: cell-based; settings: sw-620, 24 h; how it was run: as §10
[12] = tested on: HT-29; experiment: Cytotoxicity against human HT-29 cells after 24 hrs by SRB assay; format: functional; settings: HT-29, 24 h; how it was run: as §2
[13] = tested on: MOLT-4; experiment: Cytotoxicity against human MOLT4 cells after 24 hrs by SRB assay; format: functional; settings: MOLT-4, 24 h; how it was run: as §2
[14] = tested on: UACC-62; experiment: (§12) Cytotoxicity against human UACC62 cells after 24 hrs by SRB assay; format: cell-based; settings: uacc-62, 24 h; how it was run: as §10
[15] = tested on: M14; experiment: Cytotoxicity against human M14 cells after 24 hrs by SRB assay; format: cell-based; settings: m14, 24 h; how it was run: as §7
[16] = tested on: NCI-H522; experiment: Cytotoxicity against human NCI-H522 cells after 24 hrs by SRB assay; format: cell-based; settings: nci-h522, 24 h; how it was run: as §7
[17] = tested on: 786-0; experiment: Cytotoxicity against human 786-0 cells after 24 hrs by SRB assay; format: cell-based; settings: 786-0, 24 h; how it was run: as §7
[18] = tested on: COLO 205; experiment: as §6; format: functional; settings: COLO 205, 24 h; how it was run: as §2
[19] = tested on: SF-268; experiment: Cytotoxicity against human SF268 cells after 24 hrs by SRB assay; format: cell-based; settings: sf-268, 24 h; how it was run: as §7
[20] = tested on: SK-MEL-28; experiment: Cytotoxicity against human SK-MEL-28 cells after 24 hrs by SRB assay; format: cell-based; settings: sk-mel-28, 24 h; how it was run: as §7
[21] = tested on: MDA-MB-468; experiment: (§13) Cytotoxicity against human MDA-MB-468 cells after 24 hrs by SRB assay; format: functional; settings: MDA-MB-468, 24 h; how it was run: as §2
[22] = tested on: HCT-15; experiment: Cytotoxicity against human HCT15 cells after 24 hrs by SRB assay; format: cell-based; settings: hct-15, 24 h; how it was run: as §7
[23] = tested on: UO-31; experiment: as §8; format: cell-based; settings: uo-31, 24 h; how it was run: as §10
[24] = tested on: SF-295; experiment: Cytotoxicity against human SF295 cells after 24 hrs by SRB assay; format: cell-based; settings: sf-295, 24 h; how it was run: as §7
[25] = tested on: SK-OV-3; experiment: Cytotoxicity against human SKOV3 cells after 24 hrs by SRB assay; format: cell-based; settings: sk-ov-3, 24 h; how it was run: as §10
[26] = tested on: SK-MEL-2; experiment: Cytotoxicity against human SK-MEL-2 cells after 24 hrs by SRB assay; format: cell-based; settings: sk-mel-2, 24 h; how it was run: as §7
[27] = tested on: Malme-3M; experiment: (§14) Cytotoxicity against human MALME-3M cells after 24 hrs by SRB assay; format: functional; how it was run: as §2
[28] = tested on: SW-620; experiment: as §11; format: functional; settings: SW-620, 24 h; how it was run: as §9
[29] = tested on: MDA-MB-468; experiment: as §13; format: cell-based; settings: mda-mb-468, 24 h; how it was run: as §7
[30] = tested on: SK-MEL-5; experiment: as §3; format: cell-based; settings: sk-mel-5, 24 h; how it was run: as §7
[31] = tested on: RXF 393; experiment: Cytotoxicity against human RXF393 cells after 24 hrs by SRB assay; format: cell-based; settings: rxf 393, 24 h; how it was run: as §7
[32] = tested on: OVCAR-4; experiment: as §4; format: cell-based; settings: ovcar-4, 24 h; how it was run: as §7
[33] = tested on: SR; experiment: Cytotoxicity against human SR cells after 24 hrs by SRB assay; format: cell-based; how it was run: as §10
[34] = tested on: UACC-62; experiment: as §12; format: functional; settings: UACC-62, 24 h; how it was run: as §9
[35] = tested on: NCI-H322M; experiment: (§15) Cytotoxicity against human NCI-H322M cells after 24 hrs by SRB assay; format: cell-based; how it was run: as §7
[36] = tested on: NCI-H226; experiment: Cytotoxicity against human NCI-H226 cells after 24 hrs by SRB assay; format: cell-based; settings: nci-h226, 24 h; how it was run: as §7
[37] = tested on: NCI-H322M; experiment: as §15; format: functional; how it was run: as §2
[38] = tested on: Malme-3M; experiment: as §14; format: cell-based; how it was run: as §7
[39] = tested on: NCI/ADR-RES; experiment: Cytotoxicity against human NCI/ADR-RES cells after 24 hrs by SRB assay; format: cell-based; how it was run: as §7
[40] = tested on: RPMI-8226; experiment: Cytotoxicity against human RPMI8226 cells after 24 hrs by SRB assay; format: cell-based; settings: rpmi-8226, 24 h; how it was run: as §7
[41] = tested on: MDA-MB-231; experiment: as §1; format: cell-based; settings: mda-mb-231, 24 h; how it was run: as §7

O=C(/C=C/c1cc2ccccc2[nH]c1=O)c1ccc(Cl)cc1
GI50 [1]: 6.16 µM | TGI [1]: 28.3 µM | GI50 [2]: 18.9 µM | TGI [2]: > 100 µM | GI50 [3]: 1670 nM | TGI [3]: > 100 µM | GI50 [4]: 3.71 µM | TGI [4]: 14.7 µM | GI50 [5]: 7.27 µM | TGI [5]: 27.4 µM | LC50 [6]: > 100 µM | GI50 [7]: 6.55 µM | TGI [7]: 22.3 µM | GI50 [8]: 5.27 µM | TGI [8]: > 100 µM | LC50 [9]: > 100 µM | LC50 [10]: 50.7 µM | LC50 [11]: 56.6 µM | GI50 [12]: 3.84 µM | TGI [12]: 22.5 µM | GI50 [13]: 3.11 µM | TGI [13]: > 100 µM | LC50 [14]: > 100 µM | LC50 [15]: > 100 µM | LC50 [16]: 47.2 µM | LC50 [17]: > 100 µM | GI50 [18]: 10.1 µM | TGI [18]: 51.3 µM | LC50 [19]: > 100 µM | LC50 [20]: > 100 µM | GI50 [21]: 2960 nM | TGI [21]: 9.88 µM | LC50 [22]: > 100 µM | LC50 [23]: > 100 µM | LC50 [24]: > 100 µM | LC50 [25]: > 100 µM | LC50 [26]: 72.6 µM | GI50 [27]: 9.42 µM | TGI [27]: 35.3 µM | GI50 [28]: 3.38 µM | TGI [28]: 12.1 µM | LC50 [29]: 53.2 µM | LC50 [30]: > 100 µM | LC50 [31]: > 100 µM | LC50 [32]: > 100 µM | LC50 [33]: > 100 µM | GI50 [34]: 5.71 µM | TGI [34]: 54.3 µM | LC50 [35]: > 100 µM | LC50 [36]: > 100 µM | GI50 [37]: 13.4 µM | TGI [37]: 79 µM | LC50 [38]: > 100 µM | LC50 [39]: > 100 µM | LC50 [40]: > 100 µM | LC50 [41]: > 100 µM

COc1ccc(C(=O)/C=C/c2cc3ccccc3[nH]c2=O)cc1
GI50 [1]: 3.29 µM | TGI [1]: 17.9 µM | GI50 [2]: 5.73 µM | TGI [2]: 18.1 µM | GI50 [3]: 2940 nM | TGI [3]: > 100 µM | GI50 [5]: 3.93 µM | TGI [5]: 16.7 µM | LC50 [6]: 77.6 µM | GI50 [7]: 2.5 µM | TGI [7]: 6.49 µM | LC50 [9]: 75.8 µM | LC50 [11]: 40.2 µM | GI50 [12]: 3.67 µM | TGI [12]: > 100 µM | GI50 [13]: 3.39 µM | TGI [13]: > 100 µM | LC50 [14]: 60.2 µM | LC50 [15]: > 100 µM | LC50 [16]: > 100 µM | LC50 [17]: > 100 µM | GI50 [18]: 3.66 µM | TGI [18]: 13.4 µM | LC50 [19]: 40.7 µM | LC50 [20]: > 100 µM | GI50 [21]: 2380 nM | TGI [21]: 5.98 µM | LC50 [22]: > 100 µM | LC50 [24]: 80.8 µM | LC50 [25]: > 100 µM | LC50 [26]: > 100 µM | GI50 [28]: 3.41 µM | TGI [28]: 8.89 µM | LC50 [29]: 39.8 µM | LC50 [30]: 45 µM | LC50 [31]: 33.5 µM | LC50 [32]: > 100 µM | LC50 [33]: > 100 µM | GI50 [34]: 4.38 µM | TGI [34]: 19.3 µM | LC50 [36]: > 100 µM | LC50 [39]: > 100 µM | LC50 [40]: > 100 µM | LC50 [41]: > 100 µM
